# From ChEMBL document CHEMBL1165970, “Design, synthesis and biological evaluation of trans 2-(thiophen-2-yl)vinyl heteroaromatic iodides” (2010)
# Legend:
# MCF7 = experiment: Growth inhibition of human MCF7 cells after 3 days by MTT assay; assay type: functional; settings: MCF7, 72 h
# Procedure, shortened: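 MCF-7 mammary adenocarcinoma cells were grown in DMEM (1.0 g/L D-glucose) with 10% heat-inactivated FBS, 2 mM L-alanyl-L-glutamine and penicillin-streptomycin at 37 °C under 5% CO2. Compounds were added 24 h after plating (0.01–100 µM final), with untreated controls. After 3 days, MTT was read at 570 nm; each value is the mean of 8 wells. GI50 was calculated per NCI, 100×(T−T0)/(C−T0)=50.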
# LNCaP = experiment: Growth inhibition of human LNCAP cells after 3 days by MTT assay; assay type: functional; settings: 72 h
# Procedure, shortened: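 LNCap prostate adenocarcinoma cells were grown in RPMI 1640 with 10% heat-inactivated FBS, 2 mM L-alanyl-L-glutamine and penicillin-streptomycin at 37 °C under 5% CO2. Cells were plated, then treated 24 h later at 0.01–100 µM final against untreated controls. MTT was read at 570 nm after 3 days, averaging 8 wells. GI50 was derived by the NCI formula 100×(T−T0)/(C−T0)=50.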
GI50 (MCF7),GI50 (LNCaP),Compound,LC50 (MCF7),LC50 (LNCaP)
1 µM,20 µM,Cn1cc[n+](C)c1/C=C/c1cc(-c2ccccc2)cs1,–,–
1.45 µM,8.32 µM,Cn1cc[n+](C)c1/C=C/c1ccc(-c2ccccc2)s1,–,–
14.5 µM,–,Cn1cc[n+](C)c1/C=C/c1ccc(Br)s1,–,–
4.68 µM,6.03 µM,Cn1cc[n+](C)c1/C=C/c1ccc(-c2cccs2)s1,–,–
100 µM,–,Cn1cccc1/C=C/c1n(C)cc[n+]1C,–,–

# The remaining lines, values behind:
Compound,GI50 (MCF7),GI50 (LNCaP),LC50 (MCF7),LC50 (LNCaP)
C[n+]1ccccc1/C=C/c1cc(-c2ccccc2)cs1,0.525 µM,7.59 µM,77.6 µM,69.2 µM
Cn1c(/C=C/c2cccc[n+]2C)cc2ccccc21,15.1 µM,–,–,–
C[n+]1ccccc1/C=C/c1ccc(-c2ccccc2)s1,8.32 µM,33.9 µM,–,–
